Assays:
[1] = Inhibition of HIV1 reverse transcriptase K103 mutant
[2] = test system: Human immunodeficiency virus 1; assay: Antiviral activity against HIV1 3B infected human MT4 cells assessed as drug level required for 95% inhibition in the presence of 10% fetal bovine serum; assay type: functional
In short: (§1)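 Spread assay: MT-4 human T-lymphoid cells in RPMI 1640 with either 10% FBS or 50% NHS; CIC95 taken as the concentration blocking >95% of virus spread. Wild-type virus H9IIIB or R8 as stated per line. Geometric mean of at least two determinations, individual values within 25% of the mean.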

[3] = test system: Human immunodeficiency virus 1; assay: Antiviral activity against HIV1 3B infected human MT4 cells assessed as drug level required for 95% inhibition in the presence of 50% normal human serum; assay type: functional
In short: as §1

[4] = test system: Human immunodeficiency virus 1; assay: Antiviral activity against HIV1 carrying reverse transcriptase V106A/G190A/F227L mutant infected human MT4 cells by phenoscreen assay in the presence of 40 percent normal human serum; assay type: functional, organism-based; details: Human immunodeficiency virus 1, MT4
In short: (§2)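 Phenotypic recombinant-virus assay (Phenoscreen, Monogram Bioscience), run with 40% normal human serum present. IC50 is the compound concentration in cell culture that inhibits viral replication by 50%.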

[5] = Oral bioavailability in Beagle dog at 1 mg/kg; assay type: ADME, organism-based, Canis lupus familiaris; details: in vivo
In short: (§3)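 Beagle dogs (n = 2) dosed singly, po 1 mg/kg and iv 0.5 mg/kg; iv cassette co-administered with other analogues at 0.125 mg/kg. Interanimal variability below 20%.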

[6] = test system: Human immunodeficiency virus 1; assay: Ratio of IC50 for HIV1 carrying reverse transcriptase Y188L mutant to IC50 for wild type HIV1 in the presence of 40% normal human serum; assay type: functional
[7] = test system: Human immunodeficiency virus 1; assay: Antiviral activity against HIV1 carrying reverse transcriptase G190A mutant infected human MT4 cells by phenoscreen assay in the presence of 40 percent normal human serum; details: Human immunodeficiency virus 1, MT4
[8] = test system: Human immunodeficiency virus 1; assay: Antiviral activity against HIV1 carrying reverse transcriptase G190S mutant infected human MT4 cells by phenoscreen assay in the presence of 40 percent normal human serum; details: Human immunodeficiency virus 1, MT4
[9] = test system: Human immunodeficiency virus 1; assay: Antiviral activity against HIV1 R8 infected human MT4 cells assessed as drug level required for 95% inhibition in the presence of 10% fetal bovine serum; assay type: functional
In short: as §1

[10] = Half life in Sprague-Dawley rat at 10 mg/kg, po and 2 mg/kg, iv; assay type: ADME, organism-based; details: in vivo
[11] = test system: Human immunodeficiency virus 1; assay: Ratio of IC50 for HIV1 carrying reverse transcriptase Y181C/G190A mutant to IC50 for wild type HIV1 in the presence of 40% normal human serum; assay type: functional
[12] = Activity of CYP3A4 in rat plasma assessed as oxidation of tetrahydroquinoline ring; assay type: ADME, cell-free
[13] = test system: Human immunodeficiency virus 1; assay: Ratio of IC50 for HIV1 carrying reverse transcriptase […]/G190A mutant to IC50 for wild type HIV1 in the presence of 40% normal human serum; assay type: functional
[14] = test system: Human immunodeficiency virus 1; assay: Antiviral activity against HIV1 infected human MT4 cells by phenoscreen assay in the presence of 40 percent normal human serum; assay type: functional, organism-based; details: Human immunodeficiency virus 1, MT4
[15] = test system: Human immunodeficiency virus 1; assay: Antiviral activity against HIV1 carrying reverse transcriptase K101E/G190A mutant infected human MT4 cells by phenoscreen assay in the presence of 40 percent normal human serum; details: Human immunodeficiency virus 1, MT4
[16] = test system: Human immunodeficiency virus 1; assay: Antiviral activity against HIV1 carrying reverse transcriptase Y181C mutant infected human MT4 cells by phenoscreen assay in the presence of 40 percent normal human serum; assay type: functional, organism-based; details: Human immunodeficiency virus 1, MT4
In short: as §2

[17] = Activity of CYP3A4 in rat bile assessed as oxidation of tetrahydroquinoline ring; assay type: ADME
[18] = test system: Human immunodeficiency virus 1; assay: Ratio of IC50 for HIV1 carrying reverse transcriptase K103N mutant to IC50 for wild type HIV1 in the presence of 40% normal human serum; assay type: functional
[19] = test system: Human immunodeficiency virus 1; assay: Antiviral activity against HIV1 carrying reverse transcriptase […]/G190A mutant infected human MT4 cells in the presence of 40 percent normal human serum; assay type: functional
In short: as §2

[20] = test system: Human immunodeficiency virus 1; assay: Ratio of IC50 for HIV1 carrying reverse transcriptase K103N/V179E mutant to IC50 for wild type HIV1 in the presence of 40% normal human serum; assay type: functional
[21] = test system: Human immunodeficiency virus 1; assay: Ratio of IC50 for HIV1 carrying reverse transcriptase […]/ Y181C/G190A mutant to IC50 for wild type HIV1 in the presence of 40% normal human serum; assay type: functional
[22] = test system: Human immunodeficiency virus 1; assay: Antiviral activity against HIV1 carrying reverse transcriptase Y181C/G190A mutant infected human MT4 cells by phenoscreen assay in the presence of 40 percent normal human serum; assay type: functional, organism-based; details: Human immunodeficiency virus 1, MT4
In short: as §2

[23] = test system: Human immunodeficiency virus 1; assay: Ratio of IC50 for HIV1 carrying reverse transcriptase Y181C mutant to IC50 for wild type HIV1 in the presence of 40% normal human serum; assay type: functional
[24] = test system: Human immunodeficiency virus 1; assay: Antiviral activity against HIV1 carrying reverse transcriptase K103N/P225H mutant infected human MT4 cells by phenoscreen assay in the presence of 40 percent normal human serum; assay type: functional, organism-based; details: Human immunodeficiency virus 1, MT4
In short: as §2

[25] = test system: Human immunodeficiency virus 1; assay: Antiviral activity against HIV1 carrying reverse transcriptase K103N/G190A mutant infected human MT4 cells by phenoscreen assay in the presence of 40 percent normal human serum; assay type: functional, organism-based; details: Human immunodeficiency virus 1, MT4
In short: as §2

[26] = test system: Human immunodeficiency virus 1; assay: Ratio of IC50 for HIV1 carrying reverse transcriptase V106A/G190A/F227L mutant to IC50 for wild type HIV1 in the presence of 40% normal human serum; assay type: functional
[27] = test system: Human immunodeficiency virus 1; assay: Ratio of IC50 for HIV1 carrying reverse transcriptase K103N/G190A mutant to IC50 for wild type HIV1 in the presence of 40% normal human serum; assay type: functional
[28] = test system: Human immunodeficiency virus 1; assay: Ratio of IC50 for HIV1 carrying reverse transcriptase K103N/P225H mutant to IC50 for wild type HIV1 in the presence of 40% normal human serum; assay type: functional
[29] = Half life in Beagle dog at 1 mg/kg, po and 0.5 mg/kg, iv; assay type: ADME, organism-based, Canis lupus familiaris; details: in vivo
In short: as §3

[30] = test system: Human immunodeficiency virus 1; assay: Antiviral activity against HIV1 carrying reverse transcriptase K103N mutant infected human MT4 cells by phenoscreen assay in the presence of 40 percent normal human serum; assay type: functional, organism-based; details: Human immunodeficiency virus 1, MT4
In short: as §2

[31] = test system: Rattus norvegicus; assay: Hepatic clearance in Sprague-Dawley rat at 10 mg/kg, po and 2 mg/kg, iv; assay type: ADME, organism-based, Liver; details: in vivo
[32] = test system: Human immunodeficiency virus 1; assay: Antiviral activity against HIV1 carrying reverse transcriptase K103N/V179E mutant infected human MT4 cells by phenoscreen assay in the presence of 40 percent normal human serum; assay type: functional, organism-based; details: Human immunodeficiency virus 1, MT4
In short: as §2

[33] = Activity of CYP3A4 in rat liver microsomes assessed as oxidation of tetrahydroquinoline ring; assay type: ADME, Microsome
[34] = test system: Human immunodeficiency virus 1; assay: Ratio of IC50 for HIV1 carrying reverse transcriptase G190S mutant to IC50 for wild type HIV1 in the presence of 40% normal human serum; assay type: functional
[35] = test system: Human immunodeficiency virus 1; assay: Antiviral activity against HIV1 R8 infected human MT4 cells assessed as drug level required for 95% inhibition in the presence of 50% normal human serum; assay type: functional
In short: as §1

[36] = test system: Human immunodeficiency virus 1; assay: Antiviral activity against HIV1 carrying reverse transcriptase K103N/Y181C mutant infected human MT4 cells by phenoscreen assay in the presence of 40 percent normal human serum; assay type: functional, organism-based; details: Human immunodeficiency virus 1, MT4
In short: as §2

[37] = test system: Human immunodeficiency virus 1; assay: Ratio of IC50 for HIV1 carrying reverse transcriptase K103N/Y181C mutant to IC50 for wild type HIV1 in the presence of 40% normal human serum; assay type: functional
[38] = test system: Human immunodeficiency virus 1; assay: Antiviral activity against HIV1 carrying reverse transcriptase K103N/ Y181C/G190A mutant infected human MT4 cells by phenoscreen assay in the presence of 40 percent normal human serum; assay type: functional, organism-based; details: Human immunodeficiency virus 1, MT4
In short: as §2

[39] = test system: Human immunodeficiency virus 1; assay: Ratio of IC50 for HIV1 carrying reverse transcriptase […] mutant to IC50 for wild type HIV1 in the presence of 40% normal human serum; assay type: functional
[40] = test system: Human immunodeficiency virus 1; assay: Ratio of IC50 for HIV1 carrying reverse transcriptase G190A mutant to IC50 for wild type HIV1 in the presence of 40% normal human serum; assay type: functional
[41] = test system: Human immunodeficiency virus 1; assay: Antiviral activity against HIV1 carrying reverse transcriptase Y188L mutant infected human MT4 cells by phenoscreen assay in the presence of 40 percent normal human serum; assay type: functional, organism-based; details: Human immunodeficiency virus 1, MT4
In short: as §2

[42] = test system: Human immunodeficiency virus 1; assay: Antiviral activity against HIV1 carrying reverse transcriptase […] mutant infected human MT4 cells by phenoscreen assay in the presence of 40 percent normal human serum; assay type: functional, organism-based; details: Human immunodeficiency virus 1, MT4
In short: as §2

[43] = Activity of CYP3A4 in rat hepatocytes assessed as oxidation of tetrahydroquinoline ring; assay type: ADME, cell-based, Hepatocyte
[44] = test system: Human immunodeficiency virus 1; assay: Antiviral activity against HIV1 carrying reverse transcriptase K101E/ Y181C/G190A mutant infected human MT4 cells by phenoscreen assay in the presence of 40 percent normal human serum; details: Human immunodeficiency virus 1, MT4
[45] = Volume of distribution in Beagle dog at 1 mg/kg, po and 0.5 mg/kg, iv; assay type: ADME, organism-based, Canis lupus familiaris; details: in vivo, read-out: Vdss
In short: as §3

[46] = test system: Rattus norvegicus; assay: Hepatic clearance in rat at 10 mg/kg, po and 2 mg/kg, iv; details: in vivo
[47] = test system: Canis familiaris; assay: Hepatic clearance in Beagle dog at 1 mg/kg, po and 0.5 mg/kg, iv; assay type: ADME, organism-based, Canis lupus familiaris, Liver; details: in vivo
In short: as §3

NS(=O)(=O)c1ccc(NC(=O)CSC(=O)N2CCCc3cccc(Cl)c32)c(Cl)c1
IC50 [1]: 4 nM | ID95 [2]: 23 nM | ID95 [3]: 47 nM

NS(=O)(=O)c1ccc(NC(=O)CSC(=O)N2CCCc3cc(Cl)cc(Cl)c32)c(Cl)c1
IC50 [4]: > 1000 nM | bioavailability [5]: 30% | fold change (FC) [6]: >833 | IC50 [7]: 12.1 nM | IC50 [8]: 61.9 nM | Activity [9]: 18 nM | half-life [10]: 24 min | fold change (FC) [11]: 272.5 | Activity [12]: Active | fold change (FC) [13]: 94.3 | IC50 [14]: 1.2 nM | IC50 [15]: 113 nM | IC50 [16]: 16.8 nM | Activity [17]: Active | fold change (FC) [18]: 0.8 | fold change (FC) [19]: 94.3 | fold change (FC) [20]: 1.8 | fold change (FC) [21]: >833 | IC50 [22]: 327 nM | fold change (FC) [23]: 14 | IC50 [24]: 3.2 nM | IC50 [25]: 8.2 nM | fold change (FC) [26]: >833 | fold change (FC) [27]: 6.8 | fold change (FC) [28]: 2.7 | half-life [29]: 294 min | IC50 [30]: 0.9 nM | CL [31]: 109 mL/min/kg | IC50 [32]: 2.2 nM | ID95 [2]: 13 nM | Activity [33]: Active | ID95 [3]: 40 nM | fold change (FC) [34]: 51.6 | Activity [35]: 33 nM | IC50 [36]: 64.2 nM | fold change (FC) [37]: 53.5 | IC50 [38]: > 1000 nM | fold change (FC) [39]: 4.6 | fold change (FC) [40]: 10.1 | IC50 [41]: > 1000 nM | IC50 [42]: 5.5 nM | Activity [43]: Active | IC50 [44]: > 1000 nM | Vd [45]: 5 L/kg

NS(=O)(=O)c1ccc(NC(=O)C2CC2C(=O)N2CCCc3cc(Cl)cc(Cl)c32)c(Cl)c1 (single isomer, unassigned; 16)
IC50 [1]: 18 nM | half-life [10]: 30 min | CL [46]: 22 mL/min/kg | half-life [29]: 78 min | Activity [2]: 176 nM | Activity [3]: 304 nM | CL [47]: 14 mL/min/kg

NS(=O)(=O)c1ccc(NC(=O)C2CC2C(=O)N2CCCc3cc(Cl)cc(Cl)c32)c(Cl)c1 (single isomer, unassigned; 17)
IC50 [1]: 430 nM | Activity [2]: 922 nM | Activity [3]: 922 nM
